According to ChEMBL document CHEMBL4229344 (Eur J Med Chem, 2018):

Columns and labels:
[1] = Cytotoxicity against mouse BA/F3 cells after 72 hrs by CellTiter-Glo or CCK-8 assay; type: cell-based, BaF3
Procedure, shortened: (§1)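 Parental BaF3 or IL-3-independent TEL-kinase BaF3 lines, made by retroviral infection and puromycin selection, grown in RPMI 1640 with 10% FBS. Cells seeded at 1–3 × 10^4 cells/mL with serial compound concentrations for 72 h. Viability read by CellTiter-Glo luminescence or CCK-8 absorbance at 450/655 nm and normalised to DMSO. GI50 obtained by triplicate testing with linear regression. Selectivity is the ratio of the two GI50 values.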

[2] = molecular target: Mast/stem cell growth factor receptor Kit (Homo sapiens, UniProt P10721); test: Inhibition of TEL-fused c-KIT (unknown origin) expressed in mouse BA/F3 cells assessed as growth inhibition after 72 hrs by CellTiter-Glo or CCK-8 assay; type: cell-based; procedure, shortened: as §1
[3] = molecular target: Platelet-derived growth factor receptor alpha (Homo sapiens, UniProt P16234)
[4] = molecular target: Platelet-derived growth factor receptor beta (Homo sapiens, UniProt P09619); test: Inhibition of TEL-fused PDGFRbeta (unknown origin) expressed in mouse BA/F3 cells assessed as growth inhibition after 72 hrs by CellTiter-Glo or CCK-8 assay; type: cell-based; procedure, shortened: as §1
[5] = molecular target: Vascular endothelial growth factor receptor 2 (Homo sapiens) (UniProt P35968)
[6] = species on record: Homo sapiens; test: Selectivity index, ratio of GI50 for TEL-fused PDGFRbeta (unknown origin) expressed in mouse BA/F3 cells to GI50 for TEL-fused PDGFRalpha (unknown origin) expressed in mouse BA/F3 cells; type: cell-based; procedure, shortened: as §1

Sequence of Platelet-derived growth factor receptor alpha (P16234 whole entry, the tested form may be a part): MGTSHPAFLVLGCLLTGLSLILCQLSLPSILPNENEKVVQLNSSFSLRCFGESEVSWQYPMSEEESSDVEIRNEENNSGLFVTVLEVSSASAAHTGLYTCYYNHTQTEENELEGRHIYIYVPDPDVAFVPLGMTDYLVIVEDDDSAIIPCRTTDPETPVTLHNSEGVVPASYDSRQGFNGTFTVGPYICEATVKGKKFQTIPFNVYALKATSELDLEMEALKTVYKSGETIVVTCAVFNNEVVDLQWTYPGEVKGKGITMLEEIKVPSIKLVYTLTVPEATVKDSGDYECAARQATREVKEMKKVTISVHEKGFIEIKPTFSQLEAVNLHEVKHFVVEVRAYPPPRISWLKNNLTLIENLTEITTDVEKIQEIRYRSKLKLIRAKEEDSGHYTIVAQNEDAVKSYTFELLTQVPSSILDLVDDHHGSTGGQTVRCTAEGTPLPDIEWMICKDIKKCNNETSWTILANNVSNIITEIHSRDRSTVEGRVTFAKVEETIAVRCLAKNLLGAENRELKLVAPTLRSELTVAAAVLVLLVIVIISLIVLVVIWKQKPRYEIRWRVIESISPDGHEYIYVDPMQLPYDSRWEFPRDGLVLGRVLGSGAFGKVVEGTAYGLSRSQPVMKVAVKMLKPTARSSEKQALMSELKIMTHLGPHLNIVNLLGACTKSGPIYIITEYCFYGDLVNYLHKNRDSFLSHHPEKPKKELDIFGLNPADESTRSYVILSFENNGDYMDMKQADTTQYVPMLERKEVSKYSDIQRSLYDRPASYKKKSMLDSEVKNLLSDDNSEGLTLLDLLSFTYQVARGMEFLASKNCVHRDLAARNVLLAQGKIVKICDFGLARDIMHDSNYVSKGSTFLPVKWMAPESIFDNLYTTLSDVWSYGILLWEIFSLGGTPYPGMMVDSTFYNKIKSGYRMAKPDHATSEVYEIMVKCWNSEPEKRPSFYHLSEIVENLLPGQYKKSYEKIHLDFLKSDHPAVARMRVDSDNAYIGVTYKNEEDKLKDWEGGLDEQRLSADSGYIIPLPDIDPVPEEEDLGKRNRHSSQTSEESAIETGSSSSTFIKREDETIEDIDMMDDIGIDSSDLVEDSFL
Sequence of Platelet-derived growth factor receptor beta (P09619 whole entry, the tested form may be a part): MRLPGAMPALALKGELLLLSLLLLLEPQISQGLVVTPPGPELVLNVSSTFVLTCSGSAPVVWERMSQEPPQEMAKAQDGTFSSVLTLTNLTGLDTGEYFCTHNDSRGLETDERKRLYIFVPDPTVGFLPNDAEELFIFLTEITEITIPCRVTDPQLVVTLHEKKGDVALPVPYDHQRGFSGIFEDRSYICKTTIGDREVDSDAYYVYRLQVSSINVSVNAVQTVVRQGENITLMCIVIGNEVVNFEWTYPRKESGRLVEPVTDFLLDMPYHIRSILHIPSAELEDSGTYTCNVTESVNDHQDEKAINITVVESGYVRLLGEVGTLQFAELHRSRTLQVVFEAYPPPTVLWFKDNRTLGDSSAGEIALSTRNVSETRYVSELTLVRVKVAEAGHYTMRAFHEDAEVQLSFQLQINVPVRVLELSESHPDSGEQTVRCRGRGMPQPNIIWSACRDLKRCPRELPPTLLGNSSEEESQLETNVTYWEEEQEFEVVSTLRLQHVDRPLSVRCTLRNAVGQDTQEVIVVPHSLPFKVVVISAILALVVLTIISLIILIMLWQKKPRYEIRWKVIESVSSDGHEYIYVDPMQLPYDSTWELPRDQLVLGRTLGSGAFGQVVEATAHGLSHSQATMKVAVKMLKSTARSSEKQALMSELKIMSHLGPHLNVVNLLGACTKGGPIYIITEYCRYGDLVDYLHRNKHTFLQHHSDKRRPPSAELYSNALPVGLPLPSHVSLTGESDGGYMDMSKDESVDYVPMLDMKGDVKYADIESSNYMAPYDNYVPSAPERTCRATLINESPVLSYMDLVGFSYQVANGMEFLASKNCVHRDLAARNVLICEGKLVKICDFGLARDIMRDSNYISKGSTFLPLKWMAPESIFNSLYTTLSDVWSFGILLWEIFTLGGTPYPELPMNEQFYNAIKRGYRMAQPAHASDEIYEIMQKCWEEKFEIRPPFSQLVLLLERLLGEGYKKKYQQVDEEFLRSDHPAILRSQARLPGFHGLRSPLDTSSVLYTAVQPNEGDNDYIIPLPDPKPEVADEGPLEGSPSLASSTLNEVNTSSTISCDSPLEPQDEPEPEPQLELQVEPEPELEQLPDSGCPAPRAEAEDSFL
Sequence of Vascular endothelial growth factor receptor 2 (Homo sapiens) (P35968 whole entry, the tested form may be a part): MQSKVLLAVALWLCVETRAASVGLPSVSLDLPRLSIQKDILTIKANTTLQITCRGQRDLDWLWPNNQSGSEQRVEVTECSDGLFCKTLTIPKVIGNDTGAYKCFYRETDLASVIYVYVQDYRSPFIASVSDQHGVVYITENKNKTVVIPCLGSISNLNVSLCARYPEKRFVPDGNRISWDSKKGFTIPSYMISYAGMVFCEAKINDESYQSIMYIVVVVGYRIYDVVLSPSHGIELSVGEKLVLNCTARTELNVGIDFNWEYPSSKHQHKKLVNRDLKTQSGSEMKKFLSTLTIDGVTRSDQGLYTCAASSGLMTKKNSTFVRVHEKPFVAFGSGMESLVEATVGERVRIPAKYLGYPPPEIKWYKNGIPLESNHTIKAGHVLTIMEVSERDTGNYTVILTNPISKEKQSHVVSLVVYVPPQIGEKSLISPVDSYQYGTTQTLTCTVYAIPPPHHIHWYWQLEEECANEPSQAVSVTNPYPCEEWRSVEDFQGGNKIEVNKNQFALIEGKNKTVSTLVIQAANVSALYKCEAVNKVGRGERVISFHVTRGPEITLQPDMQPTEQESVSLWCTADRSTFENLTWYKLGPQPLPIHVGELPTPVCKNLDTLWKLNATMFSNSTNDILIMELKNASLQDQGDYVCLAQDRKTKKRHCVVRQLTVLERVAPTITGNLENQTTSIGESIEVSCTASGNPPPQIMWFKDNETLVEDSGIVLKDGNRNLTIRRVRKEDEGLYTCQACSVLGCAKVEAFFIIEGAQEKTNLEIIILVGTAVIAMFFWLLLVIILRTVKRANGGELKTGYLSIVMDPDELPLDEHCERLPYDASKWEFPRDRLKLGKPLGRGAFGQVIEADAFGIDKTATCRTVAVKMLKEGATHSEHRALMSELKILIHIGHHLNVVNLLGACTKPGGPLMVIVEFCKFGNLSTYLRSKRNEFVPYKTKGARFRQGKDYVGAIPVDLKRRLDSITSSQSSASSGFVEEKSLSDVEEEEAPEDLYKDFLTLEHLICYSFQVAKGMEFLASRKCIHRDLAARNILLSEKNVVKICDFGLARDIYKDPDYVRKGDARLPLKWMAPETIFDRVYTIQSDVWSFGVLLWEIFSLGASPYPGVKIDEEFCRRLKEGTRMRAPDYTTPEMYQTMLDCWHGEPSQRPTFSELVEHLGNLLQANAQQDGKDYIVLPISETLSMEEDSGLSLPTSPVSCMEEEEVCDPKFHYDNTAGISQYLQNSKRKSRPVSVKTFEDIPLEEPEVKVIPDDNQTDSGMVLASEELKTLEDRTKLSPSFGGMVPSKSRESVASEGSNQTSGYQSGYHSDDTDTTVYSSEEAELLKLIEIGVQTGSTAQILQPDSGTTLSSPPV
Sequence of Mast/stem cell growth factor receptor Kit (P10721 whole entry, the tested form may be a part): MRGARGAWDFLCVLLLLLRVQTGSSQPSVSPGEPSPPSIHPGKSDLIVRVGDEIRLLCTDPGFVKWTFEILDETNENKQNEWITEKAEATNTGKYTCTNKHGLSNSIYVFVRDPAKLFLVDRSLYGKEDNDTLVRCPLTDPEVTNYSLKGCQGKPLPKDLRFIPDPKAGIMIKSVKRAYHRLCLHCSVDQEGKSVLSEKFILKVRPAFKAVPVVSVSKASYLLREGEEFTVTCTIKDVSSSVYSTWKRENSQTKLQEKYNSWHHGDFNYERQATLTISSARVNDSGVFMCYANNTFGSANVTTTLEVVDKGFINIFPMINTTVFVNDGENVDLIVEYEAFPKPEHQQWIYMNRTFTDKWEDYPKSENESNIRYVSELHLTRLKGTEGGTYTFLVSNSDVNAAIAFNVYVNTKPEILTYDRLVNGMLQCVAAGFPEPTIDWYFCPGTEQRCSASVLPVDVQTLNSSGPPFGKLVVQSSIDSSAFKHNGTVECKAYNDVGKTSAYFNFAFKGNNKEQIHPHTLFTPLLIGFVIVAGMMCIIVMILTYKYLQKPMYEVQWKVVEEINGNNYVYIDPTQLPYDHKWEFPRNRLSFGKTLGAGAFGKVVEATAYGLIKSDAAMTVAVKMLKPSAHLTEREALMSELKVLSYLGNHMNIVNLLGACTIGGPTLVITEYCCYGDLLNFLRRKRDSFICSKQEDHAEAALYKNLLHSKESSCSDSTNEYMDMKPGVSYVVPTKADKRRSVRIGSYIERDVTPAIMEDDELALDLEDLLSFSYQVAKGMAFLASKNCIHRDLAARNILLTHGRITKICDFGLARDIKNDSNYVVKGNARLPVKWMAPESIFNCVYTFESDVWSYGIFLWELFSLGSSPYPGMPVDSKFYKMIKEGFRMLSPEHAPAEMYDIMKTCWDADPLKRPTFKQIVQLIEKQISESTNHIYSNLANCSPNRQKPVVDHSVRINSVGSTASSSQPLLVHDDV

Row | Structure (SMILES) | GI50 [2] [nM] | GI50 [3] [nM] | GI50 [4] [nM] | GI50 [5] [nM] | GI50 at 72 h [1] [nM] | RatioGI50 [6]
1 | Cc1ccc(NC(=O)c2ccc(CN(CCN(C)C)C(=O)c3ccno3)cc2)cc1Nc1nccc(-c2cccnc2)n1 | > 10000 | 166 | 787 | > 10000 | > 10000 | 
2 | CCC(=O)N(CCN(C)C)Cc1ccc(C(=O)Nc2ccc(C)c(Nc3nccc(-c4cccnc4)n3)c2)cc1 | > 10000 | 36 | 504 | > 10000 | > 10000 | 14
3 | Cc1ccc(NC(=O)c2ccc(CN(CCO)C(=O)c3cccnc3)cc2)cc1Nc1nccc(-c2cccnc2)n1 | > 10000 | 353 | 3020 | > 10000 | > 10000 | 
4 | CCC(=O)Nc1cc(C(=O)Nc2ccc(C)c(Nc3nccc(-c4cccnc4)n3)c2)cc(C(F)(F)F)c1 | 104 | 39 | 231 | > 10000 | > 10000 | 
5 | CCC(=O)NCc1cccc(C(=O)Nc2ccc(C)c(Nc3nccc(-c4cccnc4)n3)c2)c1 | 2920 | 15 | 221 | 3220 | 4750 | 
6 | Cc1ccc(NC(=O)c2ccc(CNC(=O)c3cccnc3)c(C(F)(F)F)c2)cc1Nc1nccc(-c2cccnc2)n1 | 66 | 5 | 82 | 3410 | 8330 | 
7 | C=CC(=O)Nc1ccc(C(=O)Nc2ccc(C)c(Nc3nccc(-c4cccnc4)n3)c2)cc1 | 2940 |  | 757 | 2030 | 5600 | 
8 | C=CC(=O)NCc1cccc(C(=O)Nc2ccc(C)c(Nc3nccc(-c4cccnc4)n3)c2)c1 | 4750 | 160 | 244 | > 10000 | > 10000 | 
9 | C/C=C/C(=O)N(CCN(C)C)Cc1ccc(C(=O)Nc2ccc(C)c(Nc3nccc(-c4cccnc4)n3)c2)cc1 | > 10000 | 54 | 219 | 8540 | > 10000 | 
10 | Cc1ccc(NC(=O)c2ccc(CN(CCN(C)C)C(=O)C(C)(C)C)cc2)cc1Nc1nccc(-c2cccnc2)n1 | 2530 | 17 | 61 | 5480 | > 10000 | 
11 | Cc1ccc(NC(=O)c2ccc(CNC(=O)c3cccnc3)cc2)cc1Nc1nccc(-c2cccnc2)n1 | 216 | 14 | 341 | 348 | 1120 | 
12 | C=CC(=O)N(CCN(C)C)Cc1ccc(C(=O)Nc2ccc(C)c(Nc3nccc(-c4cccnc4)n3)c2)cc1 | > 10000 | 11 | 350 | > 10000 | > 10000 | > 30
13 | Cc1ccc(NC(=O)c2ccc(NC(=O)c3cccnc3)cc2)cc1Nc1nccc(-c2cccnc2)n1 | 426 | 13 | 583 | 882 | 1700 | 
14 | C=CC(=O)N(CCC(C)C)Cc1ccc(C(=O)Nc2ccc(C)c(Nc3nccc(-c4cccnc4)n3)c2)cc1 | 3940 | 19 | 230 | 5740 | 5620 | 
15 | CCN(CC)CCN(Cc1ccc(C(=O)Nc2ccc(C)c(Nc3nccc(-c4cccnc4)n3)c2)cc1)C(=O)c1cccnc1 | > 10000 | 33 | 699 | > 10000 | > 10000 | 

The next lines start with results.

Row | GI50 [2] [nM] | GI50 [3] [nM] | GI50 [4] [nM] | GI50 [5] [nM] | Structure (SMILES) | GI50 at 72 h [1] [nM] | RatioGI50 [6]
16 | 580 | 13 | 48 | 1560 | C=CS(=O)(=O)NCc1ccc(C(=O)Nc2ccc(C)c(Nc3nccc(-c4cccnc4)n3)c2)cc1 | 7710 | 
17 | 5000 | 24 | 125 | 4880 | Cc1ccc(NC(=O)c2ccc(CNCCN(C)C)cc2)cc1Nc1nccc(-c2cccnc2)n1 | > 10000 | 
18 | > 10000 | 363 | 3880 | > 10000 | Cc1ccc(NC(=O)c2ccc(CN(CCO)C(=O)CN(C)C)cc2)cc1Nc1nccc(-c2cccnc2)n1 | > 10000 | 
19 | 250 | 13 | 98 | 3340 | C=CC(=O)Nc1cc(C(=O)Nc2ccc(C)c(Nc3nccc(-c4cccnc4)n3)c2)cc(C(F)(F)F)c1 | 5460 | 
20 | > 10000 |  | 155 |  | C=CC(=O)NCc1ccc(C(=O)Nc2ccc(C)c(Nc3nccc(-c4cccnc4)n3)c2)cc1 | > 10000 | 
21 | 1530 | 8 | 173 | 1570 | C=CC(=O)Nc1cccc(C(=O)Nc2ccc(C)c(Nc3nccc(-c4cccnc4)n3)c2)c1 | 2480 | 
22 | 5750 | 25 | 90 | 4760 | CCCC(=O)N(CCN(C)C)Cc1ccc(C(=O)Nc2ccc(C)c(Nc3nccc(-c4cccnc4)n3)c2)cc1 | > 10000 | 
23 | 6220 | 14 | 201 | > 10000 | CCC(=O)NCc1ccc(C(=O)Nc2ccc(C)c(Nc3nccc(-c4cccnc4)n3)c2)cc1 | > 10000 | 
24 | 5140 | 344 | 1100 | 4550 | C=CC(=O)N(CCN(CC)CC)Cc1ccc(C(=O)Nc2ccc(C)c(Nc3nccc(-c4cccnc4)n3)c2)cc1 | 5450 | 
25 | > 10000 | 100 | 240 | > 10000 | Cc1ccc(C(=O)N(CCN(C)C)Cc2ccc(C(=O)Nc3ccc(C)c(Nc4nccc(-c5cccnc5)n4)c3)cc2)cc1 | > 10000 | 
26 | > 10000 | 56 | 207 | > 10000 | Cc1ccc(NC(=O)c2ccc(CN(CCN(C)C)C(=O)c3cccs3)cc2)cc1Nc1nccc(-c2cccnc2)n1 | > 10000 | 
27 | 4940 | 12 | 888 | 6270 | CCC(=O)Nc1ccc(C(=O)Nc2ccc(C)c(Nc3nccc(-c4cccnc4)n3)c2)cc1 | > 10000 | 
28 | > 10000 | 112 | 437 | > 10000 | Cc1ccc(NC(=O)c2ccc(CN(CCN(C)C)C(=O)C3CC3)cc2)cc1Nc1nccc(-c2cccnc2)n1 | > 10000 | 
29 | 6110 | 39 | 123 | 8640 | Cc1ccc(NC(=O)c2ccc(CN(CCN(C)C)C(=O)C(C)C)cc2)cc1Nc1nccc(-c2cccnc2)n1 | > 10000 | 
30 | > 10000 | 39 | 934 | > 10000 | Cc1ccc(NC(=O)c2ccc(CN(CCN3CCCC3)C(=O)c3cccnc3)cc2)cc1Nc1nccc(-c2cccnc2)n1 | > 10000 | 
31 | > 10000 | 120 | 9200 | > 10000 | Cc1ccc(NC(=O)c2ccc(CN(CCN(C)C)C(=O)CN(C)C)cc2)cc1Nc1nccc(-c2cccnc2)n1 | > 10000 | 
32 | 300 | 59 | 161 | > 10000 | C=CC(=O)NCc1ccc(C(=O)Nc2ccc(C)c(Nc3nccc(-c4cccnc4)n3)c2)cc1C(F)(F)F | > 10000 | 
